Assay results from ChEMBL document CHEMBL3259610, “Liver S9 Fraction-Derived Metabolites of Curcumin Analogue UBS109” (ACS Med Chem Lett, 2014).
Blank lines part the entries; values can stand above or below the molecule they belong to. Activity calls are given as the source filed them. The calls are words filed in the database; no cut-off is given here.

Key:
[1] = Drug metabolism in human liver S9 fraction assessed as (E)-1-methyl-3,5-bis(2-pyridinylmethylidene)-4-hydroxypiperidine formation at 1 uM using 1% DMSO measured after 1 hr by LC/MS-MS analysis in absence of NADPH; assay type: ADME; conditions: s9, 1 h
In short: (§1)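 Compound was incubated in pooled liver S9 fractions (mouse, cynomolgus monkey, human), mostly with NADPH and in 1% DMSO. Human S9 was also run without NADPH, and at 0.2% DMSO. Parent loss and metabolite formation were followed over time by LC–MS/MS, and half-life was derived from parent depletion.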

[2] = Drug metabolism in human liver S9 fraction assessed as (E)-1-methyl-3-(2-pyridinylmethyl)-5-(2-pyridinylmethylidene)-4-piperidone formation at 1 uM using 1% DMSO measured at 60 mins by LC/MS-MS analysis in presence of NADPH; assay type: ADME, subcellular; conditions: s9, 1 h; in short: as §1
[3] = Half life in human liver S9 fraction at 2 uM in absence of NADPH
[4] = Half life in cynomolgus monkey liver S9 fraction at 1 uM using 1% DMSO; assay type: ADME, subcellular, Macaca fascicularis; in short: as §1
[5] = Drug metabolism in human liver S9 fraction assessed as (E)-1-methyl-3-(2-pyridinylmethyl)-5-(2-pyridinylmethylidene)-4-piperidone formation at 1 uM using 1% DMSO measured after 1 hr by LC/MS-MS analysis in absence of NADPH; assay type: ADME; conditions: s9, 1 h; in short: as §1
[6] = Drug metabolism in Sprague-Dawley rat liver S9 fraction at 1 uM using 1% DMSO measured after 60 mins by LC/MS-MS analysis in presence of NADPH; assay type: ADME, subcellular; conditions: s9, 1 h
[7] = Half life in CD1 mouse liver S9 fraction at 1 uM using 1% DMSO; assay type: ADME, subcellular; in short: as §1
[8] = Drug metabolism in Beagle dog whole blood assessed as (E)-1-methyl-3-(2-pyridinylmethyl)-5-(2-pyridinylmethylidene)-4-piperidone formation at 1 uM after 2 hrs by LC/MS-MS analysis; assay type: ADME, tissue-based, Canis lupus familiaris
Blood [9] = assay: Drug metabolism in human whole blood assessed as (E)-1-methyl-3-(2-pyridinylmethyl)-5-(2-pyridinylmethylidene)-4-piperidone formation at 1 uM after 2 hrs by LC/MS-MS analysis; assay type: ADME, tissue-based
TU212 = assay: Cytotoxicity against human TU212 cells assessed as cell viability at 5 to 10 uM after 48 hrs by neutral red dye uptake assay; assay type: functional, cell-based
In short: (§2)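 TU212 (head and neck SCC) and MDA-MB-231 (breast adenocarcinoma) cells were exposed to compounds at 5 and 10 μM with DMSO below 0.1%. Viability was read by neutral red uptake. Error bars are standard error of the mean, and significance was tested by two-tailed t test.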

[10] = Drug metabolism in human liver S9 fraction assessed as (E)-1-methyl-3,5-bis(2-pyridinylmethylidene)-4-hydroxypiperidine formation at 1 uM using 1% DMSO measured at 60 mins by LC/MS-MS analysis in presence of NADPH; assay type: ADME, subcellular; conditions: s9, 1 h; in short: as §1
[11] = Plasma protein binding in mouse; assay type: ADME, organism-based; conditions: read-out: PPB (converted)
[12] = Half life in human liver S9 fraction at 2 uM using 0.2% DMSO in presence of NADPH; assay type: ADME, subcellular; in short: as §1
[13] = Drug metabolism in CD1 mouse liver S9 fraction assessed as (E)-1-methyl-3-(2-pyridinylmethyl)-5-(2-pyridinylmethylidene)-4-piperidone formation at 1 uM using 1% DMSO measured at 60 mins by LC/MS-MS analysis in presence of NADPH; assay type: ADME, subcellular; conditions: s9, 1 h; in short: as §1
[14] = Metabolic stability in human liver S9 fraction assessed as remaining compound level at 2 uM using 0.2% DMSO measured after 1 hr by LC/MS-MS analysis in presence of NADPH; assay type: ADME, subcellular; conditions: read-out: Stability; in short: as §1
[15] = Drug metabolism in cynomolgus monkey whole blood assessed as (E)-1-methyl-3-(2-pyridinylmethyl)-5-(2-pyridinylmethylidene)-4-piperidone formation at 1 uM after 2 hrs by LC/MS-MS analysis; assay type: ADME, tissue-based, Macaca fascicularis
[16] = Metabolic stability in human liver S9 fraction assessed as remaining compound level at 2 uM using 0.2% DMSO measured after 1 hr by LC/MS-MS analysis in absence of NADPH; assay type: ADME; conditions: read-out: Stability; in short: as §1
[17] = Elimination half life in mouse; assay type: ADME, organism-based; conditions: in vivo, read-out: beta t1/2 (converted)
Liver = assay: Drug level in human liver S9 fraction treated with UBS109 at 1 uM using 1% DMSO measured after 1 hr by LC/MS-MS analysis in absence of NADPH; assay type: ADME; conditions: s9, 1 h; in short: as §1
[18] = Growth inhibition of human TU212 cells after 48 hrs by neutral red dye uptake assay; assay type: functional; conditions: TU212, 48 h; in short: as §2
[19] = Drug level in human liver S9 fraction treated with UBS109 at 1 uM using 1% DMSO measured at 60 mins by LC/MS-MS analysis in presence of NADPH; assay type: ADME, subcellular; conditions: s9, 1 h; in short: as §1
MDA-MB-231 = assay: Growth inhibition of human MDA-MB-231 cells after 48 hrs by neutral red dye-based assay; assay type: functional; conditions: MDA-MB-231, 48 h; in short: as §2
[20] = Drug level in cynomolgus monkey whole blood treated with UBS109 at 1 uM after 2 hrs by LC/MS-MS analysis; assay type: ADME, tissue-based, Macaca fascicularis
[21] = Drug level in Beagle dog whole blood treated with UBS109 at 1 uM after 2 hrs by LC/MS-MS analysis; assay type: ADME, tissue-based, Canis lupus familiaris
Blood [22] = assay: Drug level in human whole blood treated with UBS109 at 1 uM after 2 hrs by LC/MS-MS analysis; assay type: ADME, tissue-based
[23] = Drug level in CD1 mouse liver S9 fraction treated with UBS109 at 1 uM using 1% DMSO measured after 60 mins by LC/MS-MS analysis in presence of NADPH; assay type: ADME, subcellular; conditions: s9, 1 h; in short: as §1
[24] = Elimination half life in ND4 Swiss Webster mouse at 12.5 to 25 mg/kg, ip; assay type: ADME, organism-based; design: dose 12.5-25 mg/kg, route intraperitoneal; conditions: in vivo, read-out: beta t1/2

Drug metabolism (Liver): metabolite_detected | Drug metabolism [19]: metabolite_detected | GI50 (MDA-MB-231): > 10 µM
SMILES: CN1C/C(=C\c2ccccn2)C(O)/C(=C/c2ccccn2)C1 (configuration not stated)
GI50 [18]: > 10 µM

half-life [24]: ≤ 1 min
SMILES: O=C1/C(=C/c2ccccn2)CNC/C1=C\c1ccccn1

Further lines, the molecule ahead of its results:

SMILES: CN1C/C(=C\c2ccccn2)C(=O)/C(=C/c2ccccn2)C1
Drug metabolism [1]: metabolite_detected | Drug metabolism [2]: metabolite_detected | half-life at 2 µM [3]: 18 min | half-life at 1 µM [4]: 8 min | Drug metabolism [5]: metabolite_detected | Drug metabolism [6]: metabolite_detected | half-life at 1 µM [7]: 38 min | Drug metabolism [8]: metabolite_detected | Drug metabolism (Blood [9]): metabolite_detected | Activity (TU212): Active | Drug metabolism [10]: metabolite_detected | fraction unbound [11]: 0.06 | half-life at 2 µM [12]: 9 min | Drug metabolism [13]: metabolite_detected | remaining at 1 h, 2 µM [14]: 4.1% | Drug metabolism [15]: metabolite_detected | remaining at 1 h, 2 µM [16]: 27.6% | half-life [17]: 240 min

SMILES: O=C1/C(=C/c2ccccc2F)CNC/C1=C\c1ccccc1F
half-life [17]: 60 min

SMILES: CN1C/C(=C\c2ccccn2)C(=O)C(Cc2ccccn2)C1 (configuration not stated)
Drug metabolism [20]: metabolite_detected | Drug metabolism (Liver): metabolite_detected | GI50 [18]: > 10 µM | Drug metabolism [21]: metabolite_detected | Drug metabolism (Blood [22]): metabolite_detected | Drug metabolism [19]: metabolite_detected | Drug metabolism [23]: metabolite_detected | GI50 (MDA-MB-231): > 5 µM
